The source of these data is ChEMBL document CHEMBL3272240, “[1-deaminopenicillamine,4-valine]-8-D-arginine-vasopressin, a highly potent inhibitor of the vasopressor response to arginine-vasopressin” (J Med Chem, 1977).

Activity calls are given as the source filed them. The calls are words filed in the database; no cut-off is given here. Starred links: 1 amine or outer side, 2 acyl side, 3 side chain; linkers in the order of their positions; H or OH if unused. Positions of bridges follow the written chain, without caps; N, C: chain ends. Non-standard residues stand in square brackets, D forms with d. Residues, ends and D or L forms follow the SMILES beside them. X2 = CCC(CC)(CC(=O)[*:1])S[*:2]; X1 = CC(C)(CC(=O)[*:1])S[*:2]; Mpa = O=C(O)CCS

Assay [1] deals with Rattus norvegicus. As to the kind of experiment: Antivasopressor activity in phenoxybenzamine-treated rat assessed as inhibition of arginine-vasopressin-induced vasopressor response at 10 ug/kg, iv measured for >= 2.5 hrs. Type of assay: functional, organism-based. In short, it runs like this:
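Rats received a single iv injection of 10 μg/kg antagonist. Vasopressor responses to AVP challenges of 10-40 mU/kg (about 25-100 ng/kg) were then followed. The duration of inhibition was recorded as an average period.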

The species named for assay [2] is Rattus norvegicus. Description: Antivasopressor activity in phenoxybenzamine-treated rat assessed as inhibition of norepinephrine-induced vasopressor response. In kind it is functional, organism-based.
For assay [3], the species on record is Rattus norvegicus. As to the kind of experiment: Antivasopressor activity in phenoxybenzamine-treated rat assessed as inhibition of angiotensin 2-induced vasopressor response. Type of assay: functional, organism-based.
The nature of assay [4]: Antioxytocic activity in Sherman albino rat uterus assessed as inhibition of oxytocin-induced contraction. Type of assay: functional, tissue-based. The gist of the method: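 Isolated rat uterus in magnesium-free van Dyke-Hastings solution. The antagonist was added to the bath immediately before injection of agonist (USP Posterior Pituitary Reference Standard). pA2 was calculated per Schild as the −log molar antagonist concentration reducing the response to 2X units of agonist to that of X units. A pA2 was computed per assay group and reported as mean ± SE.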

For assay [5], the system named is Rattus norvegicus. Description: Antidiuretic antagonist activity in sc dosed Brattleboro rat hereditary hypothalamic diabetes insipidus model. Type of assay: functional, organism-based. The settings on record: Urine.
The test system of assay [6] is Rattus norvegicus. Description: Antidiuretic activity in sc dosed Brattleboro rat hereditary hypothalamic diabetes insipidus model measured over 6 hrs. Type of assay: functional, Urine. The gist of the method: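 Brattleboro rats with hereditary hypothalamic diabetes insipidus received a single sc injection of 100 ng/kg. Inhibition of diuresis was followed over time to record its duration.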

Assay [7] concerns Rattus norvegicus. As to the kind of experiment: Antidiuretic activity in sc dosed Brattleboro rat hereditary hypothalamic diabetes insipidus model. In kind it is functional, organism-based. The conditions noted are these: Urine.
Assay [8] can be described thus: Oxytocic activity in Sherman albino rat uterus assessed as contraction. In kind it is functional.
The subject of assay [9] is Rattus norvegicus. As to the kind of experiment: Ratio of dPVDAVP to compound for antidiuretic activity in sc dosed Brattleboro rat hereditary hypothalamic diabetes insipidus model.
Assay [10] concerns Rattus norvegicus. Description: Antivasopressor activity in iv dosed phenoxybenzamine-treated rat assessed as inhibition of lysine-vasopressin-induced vasopressor response. The settings on record: read-out: pA2 (converted). In kind it is functional, organism-based. The gist of the method:
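Urethane-anesthetized, phenoxybenzamine-treated rats as in the standard rat vasopressor assay. The antagonist was given iv immediately before iv injection of agonist standard, with LVP as agonist. pA2 is the −log molar antagonist concentration halving the effect of a doubled agonist dose. Peptide was assumed uniformly distributed in blood volume. pA2 was computed per assay group and reported as mean ± SE.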

Assay [11] concerns Rattus norvegicus. As to the kind of experiment: Antidiuretic activity in Brattleboro rat hereditary hypothalamic diabetes insipidus model at 100 ug/kg, sc measured over 1.7 hrs. In kind it is functional, organism-based. The conditions noted are these: Urine. The gist of the method:
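Single subcutaneous injection into Brattleboro rats with hereditary hypothalamic diabetes insipidus. The value recorded is the duration, in hours, for which diuresis was inhibited (antidiuresis) after dosing.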

As for `CC(C)[C@@H]1NC(=O)[C@H](Cc2ccccc2)NC(=O)[C@H](Cc2ccc(O)cc2)NC(=O)CC(C)(C)SSC[C@@H](C(=O)N2CCC[C@H]2C(=O)N[C@H](CCCNC(=N)N)C(=O)NCC(N)=O)NC(=O)[C@H](CC(N)=O)NC1=O` (YFVNCP[dR]G-NH2; linker N-5 via X1), the inhibition result with Rattus norvegicus [1] was “Active”. Also, the inhibition entry in the assay filed under Rattus norvegicus [2] and in the assay filed under Rattus norvegicus [3] was “inactive” throughout. The pA2 (usually a measure of antagonist potency on a negative log scale) in assay [4] is recorded as 7.23. The result in the assay with Rattus norvegicus [5] was inactive. The compound further came in with an Activity in the assay with Rattus norvegicus [6] of 123 U/mg. Further, in the assay with Rattus norvegicus [7], the outcome was Active.
On to `CC(C)[C@@H]1NC(=O)[C@H](Cc2ccccc2)NC(=O)[C@H](Cc2ccc(O)cc2)NC(=O)CCSSC[C@@H](C(=O)N2CCC[C@H]2C(=O)N[C@H](CCCNC(=N)N)C(=O)NCC(N)=O)NC(=O)[C@H](CC(N)=O)NC1=O` ([Mpa]YFVNCP[dR]G-NH2; disulfide 1-6), for which the Activity was found to be 8 U/mg in assay [8] and 1230 U/mg in the assay on Rattus norvegicus [6]. Besides, the Ratio in the assay on Rattus norvegicus [9] was found to be 10.
Consider `CCC1(CC)CC(=O)N[C@@H](Cc2ccc(O)cc2)C(=O)N[C@@H](Cc2ccccc2)C(=O)N[C@@H](CCC(N)=O)C(=O)N[C@@H](CC(N)=O)C(=O)N[C@H](C(=O)N2CCC[C@H]2C(=O)N[C@@H](CCCCN)C(=O)NCC(N)=O)CSS1` (YFQNCPKG-NH2; linker N-5 via X2), for which the pA2 in assay [4] was found to be 6.84. For the same compound, the Kb in the assay with Rattus norvegicus [10] is 0.0708 µM.
With `N=C(N)NCCC[C@H](NC(=O)[C@@H]1CCCN1C(=O)[C@@H]1CSSC[C@H](N)C(=O)N[C@@H](Cc2ccc(O)cc2)C(=O)N[C@@H](Cc2ccccc2)C(=O)N[C@@H](CCC(N)=O)C(=O)N[C@@H](CC(N)=O)C(=O)N1)C(=O)NCC(N)=O`, in the assay on Rattus norvegicus [11], the result was Active.
